Laboratory results published in ChEMBL document CHEMBL3808334, “Synthesis and in vitro evaluation of novel triazine analogues as anticancer agents and their interaction studies with bovine serum albumin” (Eur J Med Chem, 2016).

Legend:
Type in all cases: functional
[1] = Growth inhibition of human OVCAR4 cells assessed as cell growth at 10 uM incubated for 48 hrs by sulforhodamine B assay; settings: OVCAR-4, 48 h, read-out: Activity
[2] = Growth inhibition of human SF268 cells assessed as cell growth at 10^-8 M incubated for 48 hrs by sulforhodamine B assay; settings: SF-268, 48 h, read-out: Activity
[3] = Growth inhibition of human BT549 cells assessed as cell growth at 10^-8 M incubated for 48 hrs by sulforhodamine B assay; settings: BT-549, 48 h, read-out: Activity
How it was run: (§1)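 Five-dose assay: five concentrations from 10-fold or ½-log serial dilutions. Cells are plated at 5,000–40,000 per well according to doubling time, grown 24 h, then exposed 48 h at 37 °C, 5% CO₂. Fixed with cold 50% TCA (final addition) for 60 min at 4 °C and stained with 0.4% SRB in 1% acetic acid. Bound dye is solubilized in 10 mM Tris base and read at 515 nm. GI₅₀ is where [(Ti−Tz)/(C−Tz)]×100 = 50, with a time-zero plate as Tz.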

MCF7 [4] = assay: Growth inhibition of human MCF7 cells assessed as cell growth at 10^-7 M incubated for 48 hrs by sulforhodamine B assay; settings: MCF7, 48 h, read-out: Activity
[5] = Growth inhibition of human HCT15 cells assessed as cell growth at 10^-6 M incubated for 48 hrs by sulforhodamine B assay; settings: HCT-15, 48 h, read-out: Activity
How it was run: (§2)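 Cells seeded at 5,000–40,000/well according to doubling time and preincubated 24 h at 37 °C, 5% CO2. Time-zero plates were TCA-fixed. DMSO concentrate was diluted in medium with 50 µg/ml gentamicin to give five concentrations (10-fold or ½ log steps), then exposed 48 h. Cells were TCA-fixed, stained with 0.4% SRB and read at 515 nm. Percent growth was taken against time-zero and control; GI50, TGI and LC50 derived.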

MCF7 [6] = assay: Growth inhibition of human MCF7 cells assessed as cell growth at 10^-8 M incubated for 48 hrs by sulforhodamine B assay; settings: MCF7, 48 h, read-out: Activity
[7] = Growth inhibition of human PC3 cells assessed as cell growth at 10^-8 M incubated for 48 hrs by sulforhodamine B assay; settings: PC-3, 48 h, read-out: Activity
[8] = Growth inhibition of human Caki1 cells assessed as cell growth at 10^-4 M incubated for 48 hrs by sulforhodamine B assay; settings: CAKI-1, 48 h, read-out: Activity; how it was run: as §2
SK-MEL-5 [9] = assay: Growth inhibition of human SK-MEL-5 cells assessed as cell growth at 10^-7 M incubated for 48 hrs by sulforhodamine B assay; settings: SK-MEL-5, 48 h, read-out: Activity
SK-MEL-28 [10] = assay: Growth inhibition of human SK-MEL-28 cells assessed as cell growth at 10^-7 M incubated for 48 hrs by sulforhodamine B assay; settings: SK-MEL-28, 48 h, read-out: Activity
SK-MEL-5 [11] = assay: Growth inhibition of human SK-MEL-5 cells assessed as cell growth at 10^-6 M incubated for 48 hrs by sulforhodamine B assay; settings: SK-MEL-5, 48 h, read-out: Activity
[12] = Growth inhibition of human RXF393 cells assessed as cell growth at 10 uM incubated for 48 hrs by sulforhodamine B assay; settings: RXF 393, 48 h, read-out: Activity
EKVX = assay: Growth inhibition of human EKVX cells assessed as cell growth at 10 uM incubated for 48 hrs by sulforhodamine B assay; settings: read-out: Activity
How it was run: (§3)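 Primary screen at one dose (10 µM) across 60 human cancer cell lines. Readout was growth percent relative to untreated control and time-zero.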

CCRF-CEM = assay: Growth inhibition of human CCRF-CEM cells incubated for 48 hrs by sulforhodamine B assay
How it was run: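 Leukemia line in the five-dose format: five concentrations from 10-fold or ½-log serial dilutions. Plated at 5,000–40,000 cells per well, preincubated 24 h, then compound added for 48 h at 37 °C, 5% CO₂. Sulforhodamine B absorbance read at 515 nm. Growth is computed against time-zero (Tz) and control (C) readings; GI₅₀ is where [(Ti−Tz)/(C−Tz)]×100 = 50.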

[13] = Growth inhibition of human DU145 cells assessed as cell growth at 10 uM incubated for 48 hrs by sulforhodamine B assay; settings: DU-145, 48 h, read-out: Activity; how it was run: as §3
[14] = Growth inhibition of human HOP92 cells assessed as cell growth at 10^-8 M incubated for 48 hrs by sulforhodamine B assay; settings: HOP-92, 48 h, read-out: Activity
NCI-H23 = assay: Growth inhibition of human NCI-H23 cells incubated for 48 hrs by sulforhodamine B assay; settings: NCI-H23, 48 h
How it was run: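 Cells were plated at 5,000–40,000 per well according to doubling time and preincubated 24 h at 37 °C in 5% CO2; time-zero plates were then TCA-fixed. Five concentrations (10-fold or ½-log dilutions, DMSO stock) were incubated 48 h. Cells were TCA-fixed, stained with 0.4% SRB and read at 515 nm. GI50 was taken where [(Ti−Tz)/(C−Tz)]×100 = 50.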

[15] = Growth inhibition of human Hs 578T cells assessed as cell growth at 10^-8 M incubated for 48 hrs by sulforhodamine B assay; settings: read-out: Activity
[16] = Growth inhibition of human COLO205 cells assessed as cell growth at 10^-6 M incubated for 48 hrs by sulforhodamine B assay; settings: COLO 205, 48 h, read-out: Activity; how it was run: as §2
[17] = Growth inhibition of human BT549 cells assessed as cell growth at 10^-7 M incubated for 48 hrs by sulforhodamine B assay; settings: BT-549, 48 h, read-out: Activity; how it was run: as §1
NCI-H226 = assay: Growth inhibition of human NCI-H226 cells assessed as cell growth at 10^-5 M incubated for 48 hrs by sulforhodamine B assay; settings: NCI-H226, 48 h, read-out: Activity
[18] = Growth inhibition of human COLO205 cells assessed as cell growth at 10^-8 M incubated for 48 hrs by sulforhodamine B assay; settings: COLO 205, 48 h, read-out: Activity; how it was run: as §2
[19] = Growth inhibition of human Hs 578T cells assessed as cell growth at 10 uM incubated for 48 hrs by sulforhodamine B assay; settings: read-out: Activity
U-251 = assay: Growth inhibition of human U251 cells assessed as cell growth at 10^-4 M incubated for 48 hrs by sulforhodamine B assay; settings: U-251, 48 h, read-out: Activity
SK-MEL-28 [20] = assay: Growth inhibition of human SK-MEL-28 cells assessed as cell growth at 10^-8 M incubated for 48 hrs by sulforhodamine B assay; settings: SK-MEL-28, 48 h, read-out: Activity
[21] = Growth inhibition of human HOP62 cells assessed as cell growth at 10^-7 M incubated for 48 hrs by sulforhodamine B assay; settings: HOP-62, 48 h, read-out: Activity
[22] = read-out: LC50 (the source's name)
[23] = read-out: pLC50 (the source's name) (converted)

| SMILES | growth at 10 µM [1] [%] | growth at 0.01 µM [2] [%] | growth at 0.01 µM [3] [%] | growth at 0.1 µM (MCF7 [4]) [%] | growth at 1 µM [5] [%] | growth at 0.01 µM (MCF7 [6]) [%] | growth at 0.01 µM [7] [%] | growth at 100 µM [8] [%] | growth at 0.1 µM (SK-MEL-5 [9]) [%] | growth at 0.1 µM (SK-MEL-28 [10]) [%] | growth at 1 µM (SK-MEL-5 [11]) [%] | growth at 10 µM [12] [%] | growth at 10 µM (EKVX) [%] | GI50 (CCRF-CEM; read-out: GI50) [µM] | TGI (CCRF-CEM; read-out: TGI) [µM] | GI50 (CCRF-CEM; read-out: pGI50 (converted)) [µM] | TGI (CCRF-CEM; read-out: pTGI (converted)) [µM] | growth at 10 µM [13] [%] | growth at 0.01 µM [14] [%] | GI50 (NCI-H23; read-out: GI50) [µM] | other results |
| --- | --- | --- | --- | --- | --- | --- | --- | --- | --- | --- | --- | --- | --- | --- | --- | --- | --- | --- | --- | --- | --- |
| c1ccc(-c2nc(Nc3ccc(-c4nc5ccccc5[nH]4)cc3)nc(N3CCOCC3)n2)cc1 | -47.2 | 96 | 99 | 92 | 13 | 92 | 99 | -100 | 104 | 97 | 92 | -75.1 | -66.9 | 0.544 | 3.12 | 0.55 | 3.09 | -27.8 | 93 | 2.07 | CC50 (CCRF-CEM; [22]): > 100 µM; CC50 (CCRF-CEM; [23]): > 100 µM; CC50 (NCI-H23; [22]): 68.7 µM; TGI (NCI-H23; read-out: TGI): 4.78 µM; GI50 (NCI-H23; read-out: pGI50 (converted)): 2.09 µM; CC50 (NCI-H23; [23]): 69.2 µM; TGI (NCI-H23; read-out: pTGI (converted)): 4.79 µM; growth at 0.01 µM [15]: 94%; growth at 1 µM [16]: 72%; growth at 0.1 µM [17]: 100%; growth at 10 µM (NCI-H226): -60%; growth at 0.01 µM [18]: 100%; growth at 10 µM [19]: -39.9%; growth at 100 µM (U-251): -69%; growth at 0.01 µM (SK-MEL-28 [20]): 103%; growth at 0.1 µM [21]: 93% |
| Clc1ccc(-c2nc(Nc3ccc(-c4nc5ccccc5[nH]4)cc3)nc(N3CCOCC3)n2)cc1 | -73.9 | 98 | 96 | 86 | -57 | 92 | 98 | -68 | 102 | 102 | 93 | -91.1 | -91.3 | 0.259 | 0.687 | 0.257 | 0.692 | -94 | 90 | 1.7 | TGI (NCI-H23; read-out: TGI): 3.66 µM; GI50 (NCI-H23; read-out: pGI50 (converted)): 1.7 µM; TGI (NCI-H23; read-out: pTGI (converted)): 3.63 µM; growth at 0.01 µM [15]: 90%; growth at 1 µM [16]: 2%; growth at 0.1 µM [17]: 93%; growth at 10 µM (NCI-H226): -55%; growth at 0.01 µM [18]: 95%; growth at 10 µM [19]: -40.2%; growth at 100 µM (U-251): -44%; growth at 0.01 µM (SK-MEL-28 [20]): 105%; growth at 0.1 µM [21]: 93% |
| Fc1ccc(-c2nc(Nc3ccc(-c4nc5ccccc5[nH]4)cc3)nc(N3CCOCC3)n2)cc1 | 59.8 | 95 | 94 | 89 | 74 | 94 | 100 | -29 | 101 | 91 | 97 | -67.5 | 7.91 | 3.11 | > 100 | 3.09 | > 100 | 38.5 | 96 | 2.57 | CC50 (CCRF-CEM; [22]): > 100 µM; CC50 (CCRF-CEM; [23]): > 100 µM; CC50 (NCI-H23; [22]): > 100 µM; TGI (NCI-H23; read-out: TGI): 9.9 µM; GI50 (NCI-H23; read-out: pGI50 (converted)): 2.57 µM; CC50 (NCI-H23; [23]): > 100 µM; TGI (NCI-H23; read-out: pTGI (converted)): 10 µM; growth at 0.01 µM [15]: 95%; growth at 1 µM [16]: 92%; growth at 0.1 µM [17]: 97%; growth at 10 µM (NCI-H226): -8%; growth at 0.01 µM [18]: 100%; growth at 10 µM [19]: -11.9%; growth at 100 µM (U-251): -33%; growth at 0.01 µM (SK-MEL-28 [20]): 101%; growth at 0.1 µM [21]: 97% |
| c1ccc2[nH]c(-c3ccc(Nc4nc(N5CCCCC5)nc(N5CCOCC5)n4)cc3)nc2c1 | 61.2 | 96 | 94 | 91 | 87 | 95 | 96 | -32 | 93 | 100 | 97 | -56.1 | 27.7 | 3.25 | > 100 | 3.24 | > 100 | 39 | 92 | 3.05 | CC50 (CCRF-CEM; [22]): > 100 µM; CC50 (CCRF-CEM; [23]): > 100 µM; CC50 (NCI-H23; [22]): > 100 µM; TGI (NCI-H23; read-out: TGI): 15.7 µM; GI50 (NCI-H23; read-out: pGI50 (converted)): 3.02 µM; CC50 (NCI-H23; [23]): > 100 µM; TGI (NCI-H23; read-out: pTGI (converted)): 15.8 µM; growth at 0.01 µM [15]: 96%; growth at 1 µM [16]: 92%; growth at 0.1 µM [17]: 95%; growth at 10 µM (NCI-H226): 12%; growth at 0.01 µM [18]: 99%; growth at 10 µM [19]: -12.6%; growth at 100 µM (U-251): -56%; growth at 0.01 µM (SK-MEL-28 [20]): 100%; growth at 0.1 µM [21]: 96% |
